For experiment [1], the system named is Escherichia coli. The experiment can be described thus: Antimicrobial activity against Escherichia coli ATCC 2452 at 200 ug/ml by Alamar blue based CLSI method. Type of experiment: functional, organism-based. (In general: The colour change of resazurin is a common sign of viable cells or microbes.)
Experiment [2] has as its system Staphylococcus aureus. The experiment can be described thus: Antimicrobial activity against methicillin-resistant Staphylococcus aureus ATCC 1708 at 200 ug/ml by Alamar blue based CLSI method. Type of experiment: functional, organism-based. A digest of the protocol: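 S. aureus ATCC 1708 tested by a modified CLSI method. Samples were dissolved in DMSO and serially diluted in 20% DMSO/saline, and final test concentrations were 1/100th of the DMSO stock. MIC was taken as the lowest concentration with no detectable growth.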

Experiment [3] concerns Pseudomonas aeruginosa. The experiment can be described thus: Antimicrobial activity against Pseudomonas aeruginosa ATCC 2108 at 200 ug/ml by Alamar blue based CLSI method. Type of experiment: functional, organism-based.
In experiment [4] the test system is Staphylococcus aureus. The experiment can be described thus: Growth inhibition of Staphylococcus aureus EAMC30 at 62.5 ug/ml by Alamar blue based CLSI method relative to control. Particulars: read-out: GI. The format is functional.
Experiment [5] deals with Mycobacterium intracellulare. The experiment in a line: Antimycobacterial activity against Mycobacterium intracellulare ATCC 23068 after 70 to 74 hrs by Alamar blue based CLSI method. Type of experiment: functional.
The test system of experiment [6] is Mycobacterium tuberculosis. The experiment in a line: Antimycobacterial activity against Mycobacterium tuberculosis ATCC 25177 after 5 days by Alamar blue based CLSI method. Type of experiment: functional. The conditions noted are these: H37Ra, 120 h.

Among the data in ChEMBL document CHEMBL4145617, “Chloramphenicol Derivatives with Antibacterial Activity Identified by Functional Metagenomics” (2018) are Activity, inhibition of growth and MIC values, retold here.

Usually MIC stands for the smallest concentration in the dilution series that meets the test's criterion for growth inhibition. High values mean a less susceptible organism, low ones a more susceptible organism.

Converted amounts (≈) assume the structure as drawn. The source made the active and inactive calls. Where only a bound is given, the exact number is not on record here.

`CCCC(=O)O[C@H](c1ccc([N+](=O)[O-])cc1)[C@@H](COC(=O)CC)NC(=O)C(Cl)Cl`: the result in experiment [1], in experiment [2] and in experiment [3] was inactive.

Regarding `CCC(=O)OC[C@@H](NC(=O)C(Cl)Cl)[C@H](OC(=O)CC)c1ccc([N+](=O)[O-])cc1`, the outcome in experiment [1], in experiment [2] and in experiment [3] was inactive. Also, in experiment [4], the inhibition of growth at 62.5 µg/mL amounted to 40%.

As for `O=C(O[C@H](c1ccc([N+](=O)[O-])cc1)[C@@H](CO)NC(=O)C(Cl)Cl)c1ccc([N+](=O)[O-])cc1`, in experiment [4], the inhibition of growth at 62.5 µg/mL was 59%. Further, the MIC turned out to be 12.5 µg/mL (≈ 26.5 µM) in experiment [5] and 50 µg/mL (≈ 106 µM) in experiment [6].

On to `CCCC(=O)OC[C@@H](NC(=O)C(Cl)Cl)[C@H](O)c1ccc([N+](=O)[O-])cc1`, for which the outcome in experiment [1], in experiment [2] and in experiment [3] was inactive. Also, in experiment [4], the inhibition of growth at 62.5 µg/mL came to 36%.

`CCC(=O)OC[C@@H](NC(=O)C(Cl)Cl)[C@H](O)c1ccc([N+](=O)[O-])cc1`: the outcome in experiment [1], in experiment [2] and in experiment [3] was inactive. Also, the inhibition of growth at 62.5 µg/mL in experiment [4] is 72%.

Take `CC(=O)OC[C@@H](NC(=O)C(Cl)Cl)[C@H](OC(C)=O)c1ccc([N+](=O)[O-])cc1`: the result in experiment [1], in experiment [2] and in experiment [3] was inactive.

On to `CCC(=O)OC[C@@H](NC(=O)C(Cl)Cl)[C@H](OC(C)=O)c1ccc([N+](=O)[O-])cc1`, for which the outcome in experiment [1], in experiment [2] and in experiment [3] was inactive.

As for `O=C(N[C@H](CO)[C@H](O)c1ccc([N+](=O)[O-])cc1)C(Cl)Cl` [CHLORAMPHENICOL], the values for the MIC in experiment [5] and in experiment [6] were 25 µg/mL (≈ 77.4 µM) and over 100 µg/mL, respectively.

Regarding `O=C(/C=C/c1ccccc1)O[C@H](c1ccc([N+](=O)[O-])cc1)[C@@H](CO)NC(=O)C(Cl)Cl`, the inhibition of growth at 62.5 µg/mL in experiment [4] was found to be 35%.

With `CC(=O)OC[C@@H](NC(=O)C(Cl)Cl)[C@H](O)c1ccc([N+](=O)[O-])cc1`, the result in experiment [1], in experiment [2] and in experiment [3] was inactive. Further, the inhibition of growth at 62.5 µg/mL in experiment [4] worked out at 15%. This compound also displayed a minimal inhibitory concentration (MIC) in experiment [5] of 25 µg/mL (≈ 68.5 µM).

For the compound `CCCC(=O)OC[C@@H](NC(=O)C(Cl)Cl)[C@H](OC(=O)CCC)c1ccc([N+](=O)[O-])cc1`, the result in experiment [1], in experiment [2] and in experiment [3] was inactive. Besides, the inhibition of growth at 62.5 µg/mL in experiment [4] was 11%.

With `CCCC(=O)OC[C@@H](NC(=O)C(Cl)Cl)[C@H](OC(=O)CC)c1ccc([N+](=O)[O-])cc1`, the result in experiment [1], in experiment [2] and in experiment [3] was inactive.

In experiment [5], `CC(=O)O[C@H](c1ccc([N+](=O)[O-])cc1)[C@@H](CO)NC(=O)C(Cl)Cl` yielded an MIC of 25 µg/mL (≈ 68.5 µM).
